# TRPC4 potent: allosterically enhances the mouse TRPC4 cation channel; Q9QUQ5; B-score at 10 µM; actives 0.42% (n = 310,000); HEK293 TRPC4beta/mu-opioid, DAMGO EC20, Fluo-4 Ca2+ flux; stronger effect = higher value;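 active = B-score of calcium response area above 5 SD of library B-scores, with initial fluorescence ratio within 5 SD of library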;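 note: B-score of integrated fluorescence ratio over time as area under calcium response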
# Target sequence (Q9QUQ5 whole entry, looked up): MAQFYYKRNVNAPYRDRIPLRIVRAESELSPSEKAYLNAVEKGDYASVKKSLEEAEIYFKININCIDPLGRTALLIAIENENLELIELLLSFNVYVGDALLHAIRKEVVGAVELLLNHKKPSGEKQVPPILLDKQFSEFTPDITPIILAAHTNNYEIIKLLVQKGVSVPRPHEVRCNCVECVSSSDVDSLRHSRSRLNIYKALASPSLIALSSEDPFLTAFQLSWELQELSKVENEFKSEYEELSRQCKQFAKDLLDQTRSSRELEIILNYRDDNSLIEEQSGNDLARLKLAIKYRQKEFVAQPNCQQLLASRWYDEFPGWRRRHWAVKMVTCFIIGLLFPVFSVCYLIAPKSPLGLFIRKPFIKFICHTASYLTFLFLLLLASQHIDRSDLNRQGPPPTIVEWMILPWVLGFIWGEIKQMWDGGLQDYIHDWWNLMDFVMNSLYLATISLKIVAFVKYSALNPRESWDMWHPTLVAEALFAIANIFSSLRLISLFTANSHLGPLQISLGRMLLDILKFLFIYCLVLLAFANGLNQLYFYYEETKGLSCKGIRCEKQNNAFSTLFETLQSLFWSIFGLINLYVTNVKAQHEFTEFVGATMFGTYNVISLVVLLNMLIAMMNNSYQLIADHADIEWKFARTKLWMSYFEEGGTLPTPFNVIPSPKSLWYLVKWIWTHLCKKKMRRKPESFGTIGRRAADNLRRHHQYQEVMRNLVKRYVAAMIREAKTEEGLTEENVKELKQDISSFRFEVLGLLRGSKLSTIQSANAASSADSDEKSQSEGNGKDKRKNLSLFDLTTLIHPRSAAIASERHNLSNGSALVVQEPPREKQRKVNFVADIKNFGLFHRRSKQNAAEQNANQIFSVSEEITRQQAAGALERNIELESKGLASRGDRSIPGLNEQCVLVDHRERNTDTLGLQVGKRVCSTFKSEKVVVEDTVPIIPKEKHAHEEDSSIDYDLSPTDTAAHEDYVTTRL
# TRPC4 inh: blocks the mouse TRPC4 cation channel | HEK293 TRPC4beta/mu-opioid, DAMGO-evoked Fluo4 calcium flux; stronger effect = lower value | Q9QUQ5 | AID 2247 | B-score at 10 µM | actives 0.39% (n = 300,000);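 active = B-score over 3 SD under the library average, no early fluorescence shift, positive overall ratio signal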
#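 Material: HEK293 cells with stable TRPC4beta plus mu-opioid receptor expression / Probe or stimulus: DAMGO in two steps, submaximal then maximal / Compound: single concentration per test compound / Technique: kinetic Fluo4 fluorescence imaging of calcium influx / Read-out: per-well B score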
# TRPC6 inhibitor: inhibitors of mouse TRPC6 channel; HEK293-TRPC6, membrane potential dye, ACh-evoked depolarization; stronger effect = lower value; B-score at 10 µM; actives 1.1% (n = 310,000);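 active = B-score under library mean minus 3 SD, initial fluorescence not abnormally high, positive integrated signal ratio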;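 note: B-score derived from integrated fluorescence ratio over the kinetic read; more negative B-score means stronger inhibition of depolarization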
# TRPC6 act: mouse TRPC6 channel activation. Q61143. B-score at 10 µM. HEK293-TRPC6 membrane potential dye fluorescence; stronger effect = higher value. actives 0.13% (n = 310,000). AID 2550;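 active = B-score of the integrated fluorescence ratio above library mean plus 3 SD, and starting fluorescence ratio within library mean plus 5 SD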;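 note: higher score means more depolarization so channel activation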
# TRPC4 act: opens the mouse TRPC4 cation channel; B-score at 10 µM; HEK293 TRPC4beta/mu-opioid, Fluo4 calcium fluorescence; stronger effect = higher value; actives 0.49% (n = 310,000);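 active = B-score above 5 SD of library B-scores, and initial fluorescence ratio not above library mean plus 5 SD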;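 note: positive B-score marks a calcium rise read as TRPC4 activation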
#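 Technique: kinetic Fluo4 calcium fluorescence; Test system: TRPC4beta and mu-opioid receptor HEK293 stable cells; Measure: B-scored integrated calcium fluorescence ratio; Benchmarks: low control buffer alone, high control maximal DAMGO; Schedule: 45 min room-temperature Fluo4 loading, 110 s read.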
# TRPC4 spec 2: second selectivity test of TRPC6 inhibitors: effect on mouse TRPC4. shares compounds with TRPC6 inhibitor. HEK293 TRPC4/MOR, membrane potential dye fluorescence; channel activated by saturating DAMGO dose. inhibition, % at 10 µM. actives 42% (n = 920);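 active = compounds whose fluorescence signal differed from control wells by over 3 SD, either direction, in both duplicate plates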
# TRPC4 spec: mouse TRPC4 off-target activity of TRPC6 inhibitors; shares compounds with TRPC6 inhibitor; HEK293 TRPC4/mu-opioid, membrane potential fluorescence; activity change, negative = inhibition, % at 10 µM; actives 61% (n = 920);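 active = rise or fall in signal beyond 3 SD of buffer-only wells in both replicate plates, either sign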;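 note: integrated kinetic ratio of fluorescence range over baseline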
# HEK293 MPD ctr 2-1: parental HEK293 nonspecific activity of TRPC6 inhibitors, second screen; signal change vs control, % at 10 µM; actives 31% (n = 920); AID 2779; parental HEK293 membrane potential dye fluorescence; maximal acetylcholine challenge after compound addition; shares compounds with TRPC6 inhibitor;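 active = membrane potential signal moving either way by over 3 SD of the maximum-effect control, in both duplicate plates, meaning non-specific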
# HEK293 MPD ctr-1: counter-screen for TRPC6 inhibitors: effect in parental HEK293 cells | AID 2780 | membrane potential signal change, % at 10 µM | actives 60% (n = 920) | parental HEK293 membrane potential dye fluorescence | shares compounds with TRPC6 inhibitor;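 active = membrane potential signal shifting up or down by more than 3 SD of buffer-only wells, on both duplicate plates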
# HEK293 MPD ctr-2: counter-screen for TRPC6 modulators: effect in parental HEK293 cells. membrane potential dye fluorescence. membrane potential signal change, % at 10 µM. shares compounds with TRPC6 inhibitor. actives 51% (n = 2,400). AID 488924;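 active = membrane potential signal moves up or down beyond 5 SD from buffer-only wells, on both duplicate plates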
# HEK293 MPD ctr 2-2: parental HEK293 nonspecific activity of TRPC6 modulators, second screen; shares compounds with TRPC6 inhibitor; membrane potential dye fluorescence; after compound, maximal acetylcholine stimulation; inhibition, % at 10 µM; actives 14% (n = 2,400); AID 488926;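 active = membrane potential signal drops by more than 5 SD from the mean control signal, in both duplicate plates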;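 note: plate controls were acetylcholine ECmax control wells for no effect and buffer only wells for full effect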
# TRPC4 ctr mod: selectivity of TRPC6 modulators against mouse TRPC4; HEK293 TRPC4/mu-opioid, membrane potential fluorescence; percent change from control (negative = decrease, positive = increase), % at 10 µM; shares compounds with TRPC6 inhibitor; actives 69% (n = 2,400); AID 488927;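 active = membrane potential signal moved up or down beyond 5 SD of buffer control wells, in both duplicate plates, actives on both sides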;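 note: plate controls were assay buffer wells for no effect and DAMGO maximal-effect wells for full effect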
# TRPC4/MOR inh 2: second selectivity test of TRPC6 modulators against mouse TRPC4; shares compounds with TRPC6 inhibitor; HEK293 TRPC4/mu-opioid, membrane potential dye fluorescence; stimulated with maximal-effect DAMGO; inhibition, % at 10 µM; actives 55% (n = 2,400); AID 488928;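 active = drop in membrane potential signal beyond 5 SD of the control wells in both duplicate plates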;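 note: TRPC4 counter screen for TRPC6 hits run under conditions tuned for TRPC6 not TRPC4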
# TRPC6 inh conf: mouse TRPC6 inhibitor confirmation; shares compounds with TRPC6 inhibitor; HEK293-TRPC6, membrane potential dye, ACh-evoked depolarization; inhibition, % at 10 µM; actives 43% (n = 3,300); AID 488960;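 active = fluorescence ratio falls more than 5 SD below the full-stimulation control mean, in both duplicate runs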;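 note: integrated fluorescence ratio of peak minus minimum over baseline after agonist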
# TRPC6 act conf: mouse TRPC6 activator confirmation. shares compounds with TRPC6 inhibitor. actives 11% (n = 2,800). activation, % at 10 µM. HEK293-TRPC6 membrane potential dye fluorescence, FDSS;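 active = ratio signal rise beyond 5 SD above unstimulated control wells' mean, seen in both duplicate runs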;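 note: plate controls were buffer EC0 wells for no effect and acetylcholine ECmax response for full effect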
# * marks the source's active call; other numbers are inactive results; i = inactive; . = no result shown. A selection: hits, their analogues and other compounds. The true share with any hit is near 2.3%.
SMILES,TRPC4 potent,TRPC4 inh,TRPC6 inhibitor,TRPC6 act,TRPC4 act,HEK293 MPD ctr-2,HEK293 MPD ctr 2-2,TRPC4 ctr mod,TRPC4/MOR inh 2,TRPC6 inh conf,TRPC6 act conf,others
NC(=O)c1ccccc1NC(=O)c1ccccc1Cl,i,i,i,i,i,.,.,.,.,.,.,
CC(=O)Nc1ccc(NC(=O)C(C)OC(=O)CSCc2cccc(Cl)c2)cc1 (centres undefined),i,i,i,i,i,.,.,.,.,.,.,
CN(C)CC/C=C1/c2ccccc2Sc2ccc(Cl)cc21,i,i,-5.3*,i,i,i,i,9.0%*,54%*,48%*,i,
Cc1ccc(-c2csc(NC(=O)/C=C/c3ccco3)c2C(=O)O)cc1,i,i,-5.2*,i,i,i,i,i,i,i,i,
CSc1cccc(N2CC(C(=O)Nc3cccc(S(=O)(=O)N4CCCC4)c3)CC2=O)c1 (centres undefined),i,i,i,i,i,.,.,.,.,.,.,
O=C(Nc1sc2c(c1C(=O)NCCCO)CCCC2)c1ccccc1,i,i,i,i,i,.,.,.,.,.,.,
CCOC(=O)N1CCC(N(C(=O)Nc2ccc(Cl)c(Cl)c2)C(C)CC)CC1 (centres undefined),i,i,-6.4*,i,i,i,i,i,i,i,i,
CC1(C)CC(N=c2cc(-c3ccccc3)oc3ccc(Cl)cc23)CC(C)(C)N1,i,i,-9.6*,i,i,.,.,.,.,69%*,i,TRPC4 spec 2=42%*;TRPC4 spec=-26%*;HEK293 MPD ctr 2-1=-39%*;HEK293 MPD ctr-1=-328%*
CCC(C)NC(=O)COCc1cc(-c2ccc3c(c2)OCO3)on1 (centres undefined),i,i,i,i,i,.,.,.,.,.,.,
CN1CCc2c(sc3nc(SCC(N)=O)n(-c4ccc(Cl)cc4)c(=O)c23)C1,i,i,i,i,i,.,.,.,.,.,.,
COc1ccc(S(=O)(=O)N2CC(C)N(C(=O)N(C)C)C2C(C)C)cc1 (centres undefined),i,i,i,i,i,.,.,.,.,.,.,
CCOC(=O)CNC(=S)N(Cc1ccco1)Cc1ccccc1Cl,i,i,-5.8*,i,i,i,i,12%*,i,i,i,
CCC1=Nc2cc(C(=O)N3CCCCC3)ccc2Sc2ccc(C)cc21,i,i,i,i,i,.,.,.,.,.,.,
COCCn1c(=N)c(C(=O)NCc2ccco2)cc2c(=O)n3cc(C)ccc3nc21,i,.,-8.2*,i,i,422%*,120%*,-74%*,40%*,50%*,i,
Cc1c(C)n(-c2ccccc2)c2ncnc(NCCCN(C)C)c12,i,i,i,i,i,.,.,.,.,.,.,
COc1cc(/C=N/Nc2nncc3ccccc23)cc(OC)c1OC,i,i,-7.9*,i,i,.,.,.,.,i,i,TRPC4 spec 2=i;TRPC4 spec=-25%*;HEK293 MPD ctr 2-1=i;HEK293 MPD ctr-1=-458%*
CN(C)S(=O)(=O)c1cccc(C(=O)NCC(=O)NC2CCN(Cc3ccccc3)CC2)c1,i,i,i,i,i,.,.,.,.,.,.,
COc1cccc2sc3ccc(NCCC4CCCN4C)cc3c(=O)c12 (centres undefined),i,i,-6.8*,i,i,.,.,.,.,i,.,TRPC4 spec 2=65%*;TRPC4 spec=21%*;HEK293 MPD ctr 2-1=i;HEK293 MPD ctr-1=17%*
O=C(NCCNC(=O)c1cc(Cl)ccc1Cl)c1ccco1,i,i,i,i,i,.,.,.,.,.,.,
CCCCN1CCc2c1nc1ccc(Br)cc1c2N,i,i,-6.3*,i,i,-132%*,98%*,-37%*,93%*,88%*,i,
CCN(CCN(C)C)C(=O)c1ccc2c(c1NCCO)C(=O)c1ccccc1C2=O,i,i,-5.9*,i,i,-168%*,i,-34%*,49%*,45%*,i,
COc1cc(/C=C2/SC(=S)N(CC3CCCO3)C2=O)ccc1O (centres undefined),i,i,i,16*,i,212%*,i,89%*,i,i,40%*,
CC(=O)Nc1sc(/C(C#N)=C/c2ccc(Cl)c(Cl)c2)nc1-c1ccc(C)cc1,i,i,i,13*,i,254%*,i,46%*,i,i,76%*,
CCCNS(=O)(=O)c1cc(Br)cc2c1N(C(=O)CC)CC2,i,i,i,i,i,.,.,.,.,.,.,
Oc1ccccc1Oc1ncc(Br)c(N2CCOCC2)n1,i,i,-7.2*,i,i,.,.,.,.,i,i,TRPC4 spec 2=i;TRPC4 spec=i;HEK293 MPD ctr 2-1=i;HEK293 MPD ctr-1=i
Cc1cc(/C=C2\SC(=S)NC2=O)c(C)n1-c1cccc(O)c1,i,i,i,14*,i,568%*,i,85%*,45%*,i,174%*,
COc1ccc(C(C)=O)cc1CSc1nnc2c(Cl)cc(Cl)cn12,i,i,-7*,i,i,-342%*,65%*,-68%*,72%*,64%*,i,

# Screening results as filed in PubChem BioAssay.
